ChEMBL document CHEMBL2417486, “Exploring natural product chemistry and biology with multicomponent reactions. 5. Discovery of a novel tubulin-targeting scaffold derived from the rigidin family of marine alkaloids” (J Med Chem, 2013)

What was measured:
MCF7 = assay: Growth inhibition of human MCF7 cells after 48 hrs by MTT assay; format: functional; conditions: MCF7, 48 h
How it was run: (§1)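 Cells seeded at 4 × 10^3 per well, grown 24 h, then treated 48 h at 0.004–100 µM from 100 or 25 mM DMSO stocks. Controls were 0.1% DMSO and phenyl arsine oxide. MTT (5 mg/mL) added for 2 h, formazan dissolved in DMSO, A490 read. […] HeLa/MCF-7 in DMEM, MES-SA lines in RPMI-1640, all with 10% FBS.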

HeLa = assay: Growth inhibition of human HeLa cells after 48 hrs by MTT assay; format: functional; how it was run: as §1

| SMILES | GI50 (MCF7) | GI50 (HeLa) |
| --- | --- | --- |
| COc1ccc(C(=O)c2[nH]c3[nH]c(=O)[nH]c(=O)c3c2-c2ccc(OC)cc2)cc1 | > 100 µM | > 100 µM |
| COc1cc(-c2c(C(=O)c3ccc(Br)cc3)[nH]c3[nH]c(=O)[nH]c(=O)c23)cc(OC)c1OC | > 100 µM | > 100 µM |
| COc1ccc(C(=O)c2[nH]c3[nH]cnc(=O)c3c2-c2cc(OC)c(OC)c(OC)c2)cc1 | 7 µM | > 100 µM |
| N#Cc1cccc(-c2c(C(=O)c3ccc(OCc4ccccc4)cc3)[nH]c3ncnc(N)c23)c1 | > 100 µM | > 100 µM |
| O=C(c1ccc(O)cc1)c1[nH]c2[nH]cnc(=O)c2c1-c1cc(Br)cc(Br)c1 | 0.26 µM | 0.3 µM |
| COc1cc(-c2c(C(=O)c3ccccc3)[nH]c3[nH]cnc(=O)c23)cc(OC)c1OC | 33 µM | 48 µM |
| Nc1ncnc2[nH]c(C(=O)c3ccccc3)c(-c3c(Cl)cccc3Cl)c12 | > 100 µM | > 100 µM |
| O=C(c1ccccc1)c1[nH]c2[nH]cnc(=O)c2c1-c1cccc(Br)c1 | 0.06 µM | 0.13 µM |
| O=C(c1ccccc1)c1[nH]c2[nH]cnc(=O)c2c1-c1c(Cl)cccc1Cl | 2.2 µM | 4.9 µM |
| COc1cc(C(=O)c2[nH]c3[nH]c(=O)[nH]c(=O)c3c2-c2ccc(O)c(OC)c2)ccc1O | > 100 µM | > 100 µM |
| Nc1ncnc2[nH]c(C(=O)c3ccccc3)c(-c3cc(Br)cc(Br)c3)c12 | > 100 µM | > 100 µM |
| O=C(c1ccc(O)cc1)c1[nH]c2[nH]cnc(=O)c2c1-c1ccc(O)cc1 | 2.8 µM | 4 µM |
| O=C(c1ccc(O)cc1)c1[nH]c2[nH]c(=O)[nH]c(=O)c2c1-c1ccc(O)cc1 | > 100 µM | > 100 µM |
| O=C(c1ccccc1)c1[nH]c2[nH]c(=S)[nH]c(=S)c2c1-c1cc(Br)cc(Br)c1 | > 100 µM | > 100 µM |
| O=C(c1ccccc1)c1[nH]c2[nH]cnc(=O)c2c1-c1cccc(O)c1 | 1.09 µM | 0.86 µM |
| O=C(c1ccccc1)c1[nH]c2[nH]c(=O)[nH]c(=O)c2c1-c1cc(Br)cc(Br)c1 | 47 µM | 71 µM |
| COc1cc(-c2c(C(=O)c3ccccc3)[nH]c3[nH]cnc(=O)c23)cc(I)c1OC | 40 µM | 8.2 µM |
| Nc1ncnc2[nH]c(C(=O)c3ccccc3)c(-c3ccccc3)c12 | 3.9 µM | 4.4 µM |
| O=C(c1ccccc1)c1[nH]c2[nH]cnc(=O)c2c1-c1cc(Br)cs1 | 56 µM | 43 µM |
| O=C(c1ccc(OCc2ccccc2)cc1)c1[nH]c2[nH]cnc(=O)c2c1-c1ccccc1 | 0.053 µM | 0.045 µM |
| COc1ccc(C(=O)c2[nH]c3[nH]cnc(=O)c3c2-c2cc(Br)cc(Br)c2)cc1 | 0.11 µM | 0.3 µM |
| COc1cc(-c2c(C(=O)c3ccc(O)cc3)[nH]c3[nH]cnc(=O)c23)ccc1O | 3 µM | 5 µM |
| N#Cc1cccc(-c2c(C(=O)c3ccccc3)[nH]c3[nH]cnc(=O)c23)c1 | 0.25 µM | 0.19 µM |
| COc1ccc(-c2c(C(=O)c3ccccc3)[nH]c3[nH]c(=O)[nH]c(=O)c23)cc1 | 14 µM | 80 µM |
| COc1cc(C(=O)c2[nH]c3[nH]c(=O)[nH]c(=O)c3c2-c2cc(OC)c(OC)c(OC)c2)ccc1OCc1ccccc1 | > 100 µM | > 100 µM |
| O=C(c1ccc(Br)cc1)c1[nH]c2[nH]cnc(=O)c2c1-c1cc(Br)cc(Br)c1 | 0.6 µM | 2.2 µM |
| O=C(c1ccccc1)c1[nH]c2[nH]cnc(=O)c2c1-c1cccc(Br)n1 | 0.135 µM | 0.15 µM |
| Nc1ncnc2[nH]c(C(=O)c3ccccc3)c(-c3cccs3)c12 | 15 µM | 28 µM |
| COc1cc(-c2c(C(=O)c3ccccc3)[nH]c3[nH]cnc(=O)c23)cc(Br)c1OC | 10 µM | 7.1 µM |
| O=C(c1ccccc1)c1[nH]c2ncnc(-c3ccccc3)c2c1-c1cc(Br)cc(Br)c1 | 10 µM | 18 µM |
